# Bioassay records as filed in PubChem BioAssay.
# Rows were chosen to be rich in hits. Some 2.4% of all compounds tested hit in one or more screens of this group.
# NPY-Y1 antag: NPY-Y1 receptor antagonists, primary screen, cell-based | AID 1040, 2008 | inhibition, % at 3.6 µM | HEK293-CNG Y1 cells, membrane potential fluorescence; NPY at EC95, then isoproterenol | actives 1% (n = 200,000) | Neuropeptide Y receptor type 1 (Homo sapiens), P25929;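 active = inhibition above the campaign mean inhibition of all tested compounds plus 3 SD, cut at about 20% in these data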;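 also: 0% = DMSO wells given NPY plus isoproterenol and 100% = isoproterenol alone without NPY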
# Target sequence (P25929 whole entry, looked up): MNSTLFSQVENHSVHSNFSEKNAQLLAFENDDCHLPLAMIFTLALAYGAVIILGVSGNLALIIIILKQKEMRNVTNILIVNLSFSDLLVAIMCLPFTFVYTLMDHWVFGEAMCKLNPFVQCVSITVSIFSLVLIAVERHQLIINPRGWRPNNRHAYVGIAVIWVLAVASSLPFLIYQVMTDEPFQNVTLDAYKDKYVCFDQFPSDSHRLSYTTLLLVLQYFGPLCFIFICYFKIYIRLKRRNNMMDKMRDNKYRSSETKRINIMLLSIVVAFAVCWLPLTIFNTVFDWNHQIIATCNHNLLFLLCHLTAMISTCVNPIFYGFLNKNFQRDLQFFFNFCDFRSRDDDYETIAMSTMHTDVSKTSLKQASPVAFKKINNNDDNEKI
#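 Assay system: HEK293 Y1/CNG channel cell line; Doses: single compound dose of 3.6 µM, 0.4% DMSO; Timing: dye 3 h, compound 60 min room temperature, stimulation 45 min; Technique: Membrane-potential fluorescent dye readout; Measure: % inhibition of NPY effect.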
# NPY-Y2 PAM-ag: NPY-Y2 potentiators or agonists, primary screen, cell-based; Neuropeptide Y receptor type 2 (Homo sapiens), P49146; cells expressing NPY-Y2, potentiator/agonist read-out; activation, % at 3.6 µM; actives 0.45% (n = 220,000); in the data active = activation above about 27%;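 also: cells stimulated with NPY near EC25 plus isoproterenol at EC100; 0% = vehicle plus submaximal agonist and 100% = vehicle plus saturating agonist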
# S1P4 antag: S1P4 receptor antagonists, primary screen, cell-based; Sphingosine 1-phosphate receptor 4 (Homo sapiens), O95977; S1P4-expressing cells, antagonist mode, reporter read-out; inhibition, % at 4.98 µM; actives 0.26% (n = 220,000); in the data active = inhibition above about 29%;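 also: 0% = wells stimulated with agonist and 100% = vehicle wells without agonist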
# S1P4 ag: S1P4 receptor agonists, primary screen, cell-based. Sphingosine 1-phosphate receptor 4 (Homo sapiens), O95977. S1P4-expressing cell line, agonist reporter assay. activation, % at 4.98 µM. actives 0.35% (n = 220,000). AID 1509, 2009; in the data active = activation above about 11%;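 also: 0% = DMSO vehicle and 100% = reference agonist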
# NPY-Y2 antag: NPY-Y2 receptor antagonists, primary screen, cell-based; inhibition, % at 2.7 µM; NPY-Y2 expressing cells, antagonist mode; actives 0.99% (n = 140,000); Neuropeptide Y receptor type 2 (Homo sapiens), P49146; in the data active = inhibition above about 17%;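 also: 0% = vehicle with agonist challenge and 100% = reference antagonist with challenge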
# NPY-Y1 PAM-ag: NPY-Y1 receptor potentiators or agonists, primary screen, cell-based | Neuropeptide Y receptor type 1 (Homo sapiens), P25929 | NPY-Y1 expressing cells, potentiator/agonist activation | activation, % at 3.6 µM | actives 0.37% (n = 220,000); in the data active = activation above about 33%, passing the limit was not always enough;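 also: cells stimulated with NPY at EC10 then isoproterenol at EC100; 0% = low agonist plus stimulus and 100% = saturating agonist plus stimulus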
# * marks the source's active call; other numbers are inactive results; x = no result shown.
SMILES,NPY-Y1 antag,NPY-Y2 PAM-ag,S1P4 antag,S1P4 ag,NPY-Y2 antag,NPY-Y1 PAM-ag
Cc1ccc(C)c(OCC(O)CN2CCCCC2C)c1 (configuration not stated),-10,80*,-14,0,2,101*
CCC(=O)Nc1cccc(Br)c1,4,-1,-6,-2,1,7
O=C(O)CCc1ccc(-c2ccc(F)cc2)n1Cc1ccco1,-10,71*,-8,1,0,80*
O=C(CSCc1ccc(Cl)cc1)N/N=C/c1ccccc1,2,-17,-14,0,8,2
COC(=O)C1=C(C)N(C)C(=O)/C1=C\c1ccco1,0,-1,-4,1,1,-4
O=C1NC(=O)C(CC(=O)N(Cc2ccco2)C2(C(=O)NC3CCCC3)CCCCC2)N1 (configuration not stated),1,9,-3,-2,6,-20
Cc1ccc(S(=O)(=O)CCC(=O)Nc2ccc(F)cc2)cc1,6,-3,2,-1,x,-13
CC(C)CC(=O)Nc1c2c(nn1-c1ccc(F)cc1)CSC2,-4,100*,9,1,3,93*
CCC(Oc1nc2ccccc2nc1-c1ccccc1NC(C)=O)C(=O)c1ccccc1 (configuration not stated),33*,-8,-17,4,20*,-24
COC(=O)c1ccc(C(C(=O)NCc2ccccc2)N(Cc2ccco2)C(=O)c2cnccn2)cc1 (configuration not stated),-8,3,2,19*,3,-27
O=C(N/N=C/c1ccc(F)cc1)c1sccc1OCc1ccc(F)cc1,11,-39,-17,-2,23*,-50
COc1cc(C(C(=O)NC2CCCCC2)N(Cc2cccs2)C(=O)Cc2c[nH]c3ccccc23)cc(OC)c1OC (configuration not stated),3,32*,-12,2,9,5
O=C(O)CCC(=O)c1ccc2c(c1)OCCO2,29*,-26,-12,1,18*,-39
CC1CCN(c2ccccc2NC(=S)NC(=O)c2ccco2)CC1,35*,-25,-15,0,12,-48
O=C1C2=C(CCCC2)C(=O)N1CNc1ccccc1,x,-14,-5,0,x,6
O=C(O)CCC(=O)Nc1nc(-c2ccccc2)cs1,12,-14,5,1,22*,-41
Cc1ccc(SCc2[nH]nc3c2C(c2ccc(C)o2)C(C#N)=C(N)O3)cc1 (configuration not stated),120*,-20,-2,-1,79*,-46
CC(C)C(c1nnnn1Cc1ccccc1)N(CCCO)Cc1cc2cc3c(cc2[nH]c1=O)OCO3 (configuration not stated),0,4,11,-1,-1,-22
COc1cc(NC(=S)N2CCC(C(N)=O)CC2)c(OC)cc1Cl,5,-7,-9,0,x,-15
COc1c(C(=O)Nc2c(C)n(C)n(-c3ccccc3)c2=O)ccc2ccccc12,2,2,-21,1,1,0
Cc1nc(N2CCOCC2)c2c(C)c(C(=O)Nc3ccccc3C(F)(F)F)sc2n1,20*,-13,-5,0,x,-14
CCN(CC1COc2ccccc2O1)C(=S)Nc1ccccc1 (configuration not stated),-2,-4,-21,1,6,46*
COc1ccccc1C(CC(=O)c1ccccc1)CC(=O)c1ccccc1,21*,-14,1,0,x,-18
CC(Sc1nc(N)c2c3c(sc2n1)CSC(C)(C)C3)C(=O)Nc1ccccc1 (configuration not stated),22*,-16,-16,3,53*,-12
COCCCNCC(O)COc1cccc2[nH]c(C)cc12 (configuration not stated),-14,101*,-5,2,x,108*
SMILES,NPY-Y1 antag,NPY-Y2 PAM-ag,S1P4 antag,S1P4 ag,NPY-Y2 antag,NPY-Y1 PAM-ag
N#Cc1c(NCCN)nc(-c2ccccc2)c2c1CCCC2,29*,-33,-17,1,24*,-37
COc1cc(OC)cc(C(=O)OCC(=O)NCc2ccc3c(c2)OCO3)c1,1,-9,2,1,x,-21
Cc1cc(C)c2nc(N3CCN(C)CC3)c(C#N)cc2c1,52*,-48,-5,-1,26*,-86
O=C(NC1CCCC1)C(c1ccccc1)N(Cc1ccc2c(c1)OCO2)C(=O)Cc1cccs1 (configuration not stated),23*,-8,-7,3,21*,-34
CCC(=O)N1c2ccccc2-c2nnc(SC)nc2OC1c1ccc(N(C)C)cc1 (configuration not stated),-1,12,-9,220*,0,-6
CN1CCN(C(=O)c2cc3c(s2)-c2ccccc2S(=O)(=O)C3)CC1,-2,-5,7,-1,2,-1
O=c1[nH]cnc2ccsc12,0,-3,1,2,x,-5
O=C(Nc1ccc(N2CCCC2)c(Cl)c1)c1ccc([N+](=O)[O-])o1,-9,14,90*,-2,x,17
O=C(Nc1cc(Cl)cc(Cl)c1)c1ccc(Cn2c(=O)[nH]c3ccsc3c2=O)cc1,-7,21,-1,2,-14,46*
CC(C)C(c1nnnn1C(C)(C)C)N1CCN(c2cccc(Cl)c2)CC1 (configuration not stated),48*,-4,13,0,22*,-14
O=C(Oc1ccc2c(c1)OCO2)c1cccs1,2,5,23,0,3,4
CC(C)(C)c1nn(-c2ccccc2)c2[nH]c(=O)c(CNc3ccc4c(c3)OCCO4)cc12,-12,39*,-6,1,-3,54*
OC(CNC1CCCC1)COc1ccc(-c2ccccc2)cc1 (configuration not stated),6,-19,9,-1,x,-15
S=c1nc(-c2ccccc2)n(Cc2ccco2)c2c1CCCC2,29*,3,-13,4,16,-13
O=C(C1=C[C@H](c2coc3ccccc3c2=O)C[C@H](OCCCCO)O1)N1CCN(Cc2ccccc2)CC1,7,-21,0,0,x,-14
COc1ccc(C[C@@H]2CN3C(=NC[C@@H]3C)N2C[C@H](C)NC(=O)CCC2CCCCC2)cc1,1,-14,10,-1,x,-14
COc1ccc(C(c2c[nH]c3ccccc23)c2c[nH]c3ccccc23)cc1O,-8,39*,-14,2,-4,32*
